From ChEMBL document CHEMBL1141231, “Discovery and development of a new class of potent, selective, orally active oxytocin receptor antagonists” (J Med Chem, 2005)
≈ marks a conversion by molar mass, not a printed value. Where a SMILES comes first, the peptide text is derived from it. Bridges are numbered along the chain shown (N, C = ends). [ ]: non-standard residue; d: D form. Orn = NCCC[C@H](N)C(=O)O; Mpa = O=C(O)CCS

Tests used:
[1] = molecular target: T1, Oxytocin receptor (Homo sapiens) (UniProt P30559); assay: Displacement of [125I]OVTA antagonist from human oxytocin receptor expressed in HEK293-EBNA cells at 10 uM; type: cell-based
T1 sequence (whole entry): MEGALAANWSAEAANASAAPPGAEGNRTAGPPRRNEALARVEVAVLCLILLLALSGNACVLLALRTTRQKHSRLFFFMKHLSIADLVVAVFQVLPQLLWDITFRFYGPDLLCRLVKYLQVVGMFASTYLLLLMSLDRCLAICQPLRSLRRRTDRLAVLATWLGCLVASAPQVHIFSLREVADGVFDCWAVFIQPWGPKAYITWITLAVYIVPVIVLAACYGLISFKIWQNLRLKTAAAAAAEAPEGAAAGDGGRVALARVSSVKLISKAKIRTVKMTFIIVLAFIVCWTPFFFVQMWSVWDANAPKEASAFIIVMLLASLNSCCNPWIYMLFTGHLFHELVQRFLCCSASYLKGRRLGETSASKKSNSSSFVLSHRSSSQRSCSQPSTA

Vasopressin V1a receptor [2] = molecular target: T2, Vasopressin V1a receptor (Homo sapiens, UniProt P37288); conditions: HEK293-EBNA, at 10 µM
Target sequence in this assay (P37288 whole entry, looked up): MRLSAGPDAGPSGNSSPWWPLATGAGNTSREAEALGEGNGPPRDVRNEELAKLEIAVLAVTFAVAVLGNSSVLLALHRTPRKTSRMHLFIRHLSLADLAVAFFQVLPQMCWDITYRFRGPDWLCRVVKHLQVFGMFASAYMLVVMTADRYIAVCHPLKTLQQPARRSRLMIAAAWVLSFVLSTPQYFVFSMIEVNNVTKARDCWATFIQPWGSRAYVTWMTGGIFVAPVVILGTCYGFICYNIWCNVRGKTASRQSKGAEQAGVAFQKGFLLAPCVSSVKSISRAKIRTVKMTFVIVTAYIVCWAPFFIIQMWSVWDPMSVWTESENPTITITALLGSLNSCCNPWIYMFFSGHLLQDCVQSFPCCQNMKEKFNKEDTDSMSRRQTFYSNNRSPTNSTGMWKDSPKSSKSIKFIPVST

[3] = Solubility in saline; type: physicochemical
Oxytocin receptor [4] = molecular target: T3, Oxytocin receptor (Homo sapiens, UniProt P30559); assay: biochemical; type: cell-based, HEK293-EBNA
T3 sequence (P30559 whole entry): T1 sequence (whole entry)

Vasopressin V1a receptor [5] = molecular target: T2, Vasopressin V1a receptor; assay: Displacement of [125I]LVA antagonist from human vasopressin 1a receptor expressed in HEK293-EBNA cells; type: cell-based
Target sequence in this assay (P37288 whole entry): as the sequence (P37288 whole entry, looked up) above

Homo sapiens = species on record: Homo sapiens; assay: Selectivity for human vasopressin V1a receptor over human oxytocin receptor
Oxytocin receptor [6] = molecular target: T4, Oxytocin receptor (Rattus norvegicus, UniProt P70536); assay: Displacement of [125I]OVTA antagonist from rat oxytocin receptor expressed in HEK293-EBNA cells; type: cell-based
T4 sequence (P70536 whole entry): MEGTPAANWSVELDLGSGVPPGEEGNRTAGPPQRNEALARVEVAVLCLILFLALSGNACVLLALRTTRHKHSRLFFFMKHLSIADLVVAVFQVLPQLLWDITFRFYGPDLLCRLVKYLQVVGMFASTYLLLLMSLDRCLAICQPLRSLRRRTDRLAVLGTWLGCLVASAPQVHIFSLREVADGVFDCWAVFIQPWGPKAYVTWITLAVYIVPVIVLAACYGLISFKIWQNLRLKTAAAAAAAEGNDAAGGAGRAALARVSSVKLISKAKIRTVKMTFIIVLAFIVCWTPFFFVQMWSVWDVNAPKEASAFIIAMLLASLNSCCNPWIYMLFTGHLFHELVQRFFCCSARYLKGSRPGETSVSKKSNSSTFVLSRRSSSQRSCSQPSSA

[7] = Solubility in aqueous medium; type: physicochemical; conditions: aqueous medium; read-out: Solubility
Oxytocin receptor [8] = molecular target: T3, Oxytocin receptor; assay: Inhibitory activity against human Oxytocin induced intracellular Calcium mobilization in human Oxytocin receptor transfected HEK293-EBNA cells; type: functional, cell-based
[9] = Stability of compound in presence of rat liver microsomes; type: ADME
How it was run: (§1)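 Liver microsomes (human or rat) at final […] in 0.1 M phosphate pH 7.4 with compound at final 40 µM (1% DMSO), preincubated at 37 °C; reaction started with 1 mM NADPH; stopped with cold acetonitrile at 0, 20 and 60 min.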

Liver microsomes = assay: Stability of compound in presence of human liver microsomes; type: ADME, Microsome; how it was run: as §1
[10] = Inhibitory activity against cytochrome P450; type: ADME
How it was run: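 Baculovirus/insect-cell expressed CYP isoforms incubated with compound at several concentrations in 1% DMSO plus isoform-specific fluorogenic substrate; fluorescence after a fixed reaction time used to compute % inhibition and IC50.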

[11] = molecular target: T5, Oxytocin receptor (Rattus norvegicus) (UniProt P70536); assay: Inhibition of oxytocin-induced uterine contractions in nonpregnant rats administered at 10 mg/kg, iv; type: functional, organism-based; parameters: dose 10 mg/kg
T5 sequence (whole entry): T4 sequence (P70536 whole entry)
How it was run: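 Anaesthetized nonpregnant rats; compound given as a solution by iv infusion in NP3S, PEG/saline or saline. Uterine intraluminal pressure AUC is read relative to the third OT injection. Inhibition is taken versus vehicle values at 5 min after OT administration.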

[12] = Dissociation constant of the compound; type: physicochemical
Cytochrome P450 2C19 = Cytochrome P450 2C19 (Homo sapiens, UniProt P33261); assay: Inhibitory activity against cytochrome P450 2C19 isoform; type: ADME
How it was run: (§2)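 Baculovirus/insect-cell-expressed CYP isoforms are incubated with a specific fluorogenic substrate and several compound concentrations in 1% DMSO. Fluorescence of the product after a defined reaction time gives % inhibition at each concentration and the IC50.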

Cytochrome P450 2C9 = Cytochrome P450 2C9 (Homo sapiens, UniProt P11712); assay: Inhibitory activity against cytochrome P450 2C9 isoform
[13] = Oral bioavailability in rat; type: ADME, organism-based; conditions: in vivo
Vasopressin V2 receptor = Vasopressin V2 receptor (Homo sapiens, UniProt P30518); assay: Displacement of [125I]LVA antagonist from human vasopressin 2 receptor expressed in HEK293-EBNA cells; type: cell-based
[14] = molecular target: T5, Oxytocin receptor (Rattus norvegicus); assay: Inhibition of oxytocin-induced uterine contractions in nonpregnant rats administered at 30 mg/kg, po; type: functional, organism-based; parameters: dose 30 mg/kg
How it was run: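 Anaesthetized nonpregnant rats dosed orally by esophagus cannulation with a solution in NP3S, PEG/saline or saline. Uterine intraluminal pressure AUC is read versus vehicle. The value is the maximum inhibition within a 3 h interval after OT administration.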

[15] = molecular target: T5, Oxytocin receptor (Rattus norvegicus); assay: In vivo efficacy against oxytocin-induced uterine contractions in nonpregnant rats administered iv; type: functional, organism-based
How it was run: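 Anaesthetized nonpregnant rats; compound given as a solution by iv infusion in NP3S, PEG/saline or saline. Contractions read as AUC of intraluminal uterine pressure over 35 min, relative to the third OT injection, and expressed as % inhibition versus a vehicle group. ED50 is taken from a dose-response curve of peak inhibition values.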

Rattus norvegicus = assay: Inhibition of spontaneous uterine contraction in late-term pregnant rats at 30 mg/kg, po
Cytochrome P450 3A4 = Cytochrome P450 3A4 (Homo sapiens, UniProt P08684); assay: Inhibitory activity against cytochrome P450 3A4 isoform; type: ADME; how it was run: as §2
Cytochrome P450 3A4, sequence (P08684 whole entry, canonical isoform): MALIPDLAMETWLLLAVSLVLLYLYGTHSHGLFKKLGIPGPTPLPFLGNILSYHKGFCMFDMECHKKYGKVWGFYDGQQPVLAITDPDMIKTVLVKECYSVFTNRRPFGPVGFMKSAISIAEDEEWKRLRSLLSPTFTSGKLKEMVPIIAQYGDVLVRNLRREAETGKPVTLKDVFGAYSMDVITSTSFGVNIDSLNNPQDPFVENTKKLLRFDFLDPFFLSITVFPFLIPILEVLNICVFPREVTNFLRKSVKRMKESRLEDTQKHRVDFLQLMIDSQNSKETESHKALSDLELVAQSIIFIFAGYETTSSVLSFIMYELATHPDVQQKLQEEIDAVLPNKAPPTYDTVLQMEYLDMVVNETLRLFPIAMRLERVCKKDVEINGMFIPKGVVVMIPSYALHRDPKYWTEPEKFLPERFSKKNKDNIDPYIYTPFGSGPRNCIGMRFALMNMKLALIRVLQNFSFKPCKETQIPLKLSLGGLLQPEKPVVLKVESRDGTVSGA

Cytochrome P450 2C9, sequence (P11712 whole entry, canonical isoform): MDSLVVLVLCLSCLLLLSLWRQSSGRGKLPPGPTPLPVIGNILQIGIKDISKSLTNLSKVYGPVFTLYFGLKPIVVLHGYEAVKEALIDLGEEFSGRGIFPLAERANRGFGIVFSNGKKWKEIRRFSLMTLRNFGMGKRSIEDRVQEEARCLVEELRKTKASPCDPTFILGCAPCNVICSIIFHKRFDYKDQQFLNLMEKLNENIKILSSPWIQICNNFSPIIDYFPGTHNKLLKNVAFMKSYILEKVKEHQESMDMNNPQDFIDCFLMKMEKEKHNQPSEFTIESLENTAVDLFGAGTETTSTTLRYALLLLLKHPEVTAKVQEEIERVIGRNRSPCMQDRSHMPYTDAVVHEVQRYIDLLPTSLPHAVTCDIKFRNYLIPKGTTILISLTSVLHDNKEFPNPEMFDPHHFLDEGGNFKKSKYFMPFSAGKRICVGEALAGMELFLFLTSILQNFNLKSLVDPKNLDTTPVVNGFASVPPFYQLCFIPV
Vasopressin V2 receptor, sequence (P30518 whole entry): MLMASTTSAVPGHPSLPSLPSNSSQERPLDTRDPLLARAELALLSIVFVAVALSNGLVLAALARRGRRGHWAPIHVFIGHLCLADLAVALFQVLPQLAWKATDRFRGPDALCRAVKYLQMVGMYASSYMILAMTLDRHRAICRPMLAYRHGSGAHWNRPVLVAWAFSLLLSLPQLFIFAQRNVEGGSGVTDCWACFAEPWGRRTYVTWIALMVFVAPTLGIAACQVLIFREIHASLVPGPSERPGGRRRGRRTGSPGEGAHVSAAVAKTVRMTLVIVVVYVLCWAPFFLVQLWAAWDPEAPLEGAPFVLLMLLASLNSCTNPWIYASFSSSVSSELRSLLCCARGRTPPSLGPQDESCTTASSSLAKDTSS
Cytochrome P450 2C19, sequence (P33261 whole entry, canonical isoform): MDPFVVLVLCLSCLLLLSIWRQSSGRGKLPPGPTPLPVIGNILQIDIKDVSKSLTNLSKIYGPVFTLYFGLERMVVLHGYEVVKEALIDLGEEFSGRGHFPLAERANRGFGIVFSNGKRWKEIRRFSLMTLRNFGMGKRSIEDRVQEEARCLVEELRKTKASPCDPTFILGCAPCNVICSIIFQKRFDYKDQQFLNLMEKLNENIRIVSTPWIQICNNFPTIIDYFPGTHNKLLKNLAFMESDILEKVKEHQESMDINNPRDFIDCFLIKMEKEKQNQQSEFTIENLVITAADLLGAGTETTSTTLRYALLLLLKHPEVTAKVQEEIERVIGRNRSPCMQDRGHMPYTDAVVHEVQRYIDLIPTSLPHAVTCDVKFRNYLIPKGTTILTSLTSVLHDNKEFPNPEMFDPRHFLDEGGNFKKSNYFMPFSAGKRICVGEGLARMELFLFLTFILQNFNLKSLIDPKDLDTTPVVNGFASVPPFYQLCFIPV

Structure (SMILES)	inhibition [1] [%]	inhibition (Vasopressin V1a receptor [2]) [%]	Ki (Oxytocin receptor [4]) [nM]	Ki (Vasopressin V1a receptor [5]) [nM]	Ratio Ki (Homo sapiens)	Ki (Oxytocin receptor [6]) [nM]	further results
COc1ccc(N(CC(=O)Nc2cccc(Cl)c2C)S(=O)(=O)c2ccccc2)cc1Cl	< 50	< 50					
COCCOc1ccc(S(=O)(=O)N(CC(=O)N/N=C2\C(=O)Nc3ccccc32)c2ccc(Cl)cc2)cc1			7	1180	171	33	solubility [3]: < 1 µg/mL; solubility [7]: < 1 µg/mL
CN(C)CCCOc1ccc(S(=O)(=O)N(CC(=O)N/N=C2\C(=O)NC(=O)c3ccccc32)c2ccc(Cl)cc2)cc1			1.6	730	456	2.7	solubility [3]: 2 µg/mL (≈ 3.34 µM); solubility [7]: 580 µg/mL (≈ 970 µM); IC50 (Oxytocin receptor [8]): 15 nM; metabolised [9]: 89%; MET (Liver microsomes): 91%; IC50 [10]: > 1000 nM; inhibition [11]: 39.8%
CCOc1ccc(S(=O)(=O)N(CC(=O)N/N=C2\C(=O)Nc3ccncc32)c2ccc(Cl)cc2)cc1			64	3610	56		pKa [12]: 4.4
COc1ccccc1/C=N/NC(=O)CN(c1ccc(C)cc1)S(=O)(=O)c1ccccc1	< 50	< 50					
CCOc1ccc(S(=O)(=O)N(CC(=O)OC)c2ccc(C)cc2)cc1	< 50	< 50					
O=C(CN(c1ccc(Cl)cc1)S(=O)(=O)c1ccc(CCCO)cc1)N/N=C1\C(=O)Nc2ccccc21			4.1	615	150		IC50 (Cytochrome P450 2C19): 50 nM; solubility [3]: < 1 µg/mL; solubility [7]: < 1 µg/mL; IC50 (Oxytocin receptor [8]): 32 nM; IC50 (Cytochrome P450 2C9): 345 nM; metabolised [9]: 31%; MET (Liver microsomes): 34%
CCN(CC)C(=O)CN(c1ccc(OC)cc1)S(=O)(=O)c1ccccc1	< 50	< 50					
CCOc1ccc(C[C@H]2NC(=O)CCSSC[C@@H](C(=O)N3CCC[C@H]3C(=O)N[C@@H](CCCN)C(=O)NCC(N)=O)NC(=O)[C@H](CC(N)=O)NC(=O)[C@H]([C@@H](C)O)NC(=O)[C@H]([C@@H](C)CC)NC2=O)cc1 [ATOSIBAN] ([Mpa][dY](Et)ITNCP[Orn]G-NH2; disulfide 1-6)			27	0.63		76	IC50 (Oxytocin receptor [8]): 59 nM
CN(C)CCOc1ccc(S(=O)(=O)N(CC(=O)N/N=C2\C(=O)Nc3ccccc32)c2ccc(Cl)cc2)cc1			2.1	176	84	15	IC50 (Oxytocin receptor [8]): 59 nM
CCOc1ccc(S(=O)(=O)N(CC(=O)NN=C2C(=O)Nc3ccccc32)c2ccc(C)cc2)cc1			14	1410		25	bioavailability [13]: 6%; solubility [3]: < 1 µg/mL; Ki (Vasopressin V2 receptor): 2500 nM; solubility [7]: < 1 µg/mL; IC50 (Oxytocin receptor [8]): 30 nM
O=C(CN(c1ccc(Cl)cc1)S(=O)(=O)c1ccccc1)Nc1ccccc1	< 50	< 50					
COCCOCCOc1ccc(S(=O)(=O)N(CC(=O)N/N=C2\C(=O)Nc3ccccc32)c2ccc(Cl)cc2)cc1			3	511	176	12	solubility [3]: < 1 µg/mL; solubility [7]: < 1 µg/mL; IC50 (Oxytocin receptor [8]): 7 nM; IC50 (Cytochrome P450 2C9): 330 nM; metabolised [9]: 89%; MET (Liver microsomes): 79%; inhibition [11]: 23.3%
CN(C)CCCNC(=O)CCc1ccc(S(=O)(=O)N(CC(=O)N/N=C2\C(=O)Nc3ccccc32)c2ccc(Cl)cc2)cc1			0.65	42	65	0.67	inhibition [14]: 35%; ED50 [15]: 1.4 mg/kg; metabolised [9]: 0%; MET (Liver microsomes): 18%; IC50 [10]: > 1000 nM; inhibition [11]: 72%; inhibition in vivo at 30 mg/kg (Rattus norvegicus): 29.3%
CC(C)CCN(CC(=O)N1CCc2ccccc2C1)S(=O)(=O)c1ccccc1	< 50	< 50					
O=C(CN(CCc1ccccc1)S(=O)(=O)c1ccccc1)N1CCc2ccccc2C1	< 50	< 50					
Cc1ccc(N(CC(=O)Nc2cccc(Cl)c2C)S(C)(=O)=O)cc1	< 50	< 50					
CN(C)CCCOc1ccc(S(=O)(=O)N(CC(=O)N/N=C2\C(=O)Nc3ccncc32)c2ccc(Cl)cc2)cc1			115	618	5	140	IC50 (Oxytocin receptor [8]): 840 nM; metabolised [9]: 41%; MET (Liver microsomes): 20%; IC50 [10]: > 1000 nM; inhibition [11]: 23.8%
CN(C)CCCNC(=O)CCc1ccc(S(=O)(=O)N(CC(=O)/N=N/c2c(O)[nH]c3ccccc23)c2ccc(Cl)cc2)cc1.O=C(O)/C=C/C(=O)O							solubility [3]: 10000 µg/mL; solubility [7]: 20000 µg/mL
O=C(CCc1ccc(S(=O)(=O)N(CC(=O)N/N=C2\C(=O)Nc3ccccc32)c2ccc(Cl)cc2)cc1)NCCCO			0.9	94	102		solubility [3]: < 1 µg/mL; solubility [7]: < 1 µg/mL
CCOc1ccc(S(=O)(=O)N(CC(=O)N/N=C2\C(=O)Nc3ccccc32)c2ccc(C)cc2)cc1					100		ED50 [15]: 10 mg/kg; inhibition [11]: 49.9%
CN(C)CCCOc1ccc(S(=O)(=O)N(CC(=O)N/N=C2\C(=O)Nc3ccccc32)c2ccc(Cl)cc2)cc1			1.1	65	59	4.6	IC50 (Oxytocin receptor [8]): 14 nM; inhibition [14]: 22%; ED50 [15]: 7.5 mg/kg; metabolised [9]: 26%; MET (Liver microsomes): 0%; IC50 [10]: > 1000 nM; inhibition [11]: 67.4%
O=C(CN(c1ccc(Cl)cc1)S(=O)(=O)c1ccc(OCCN2CCOCC2)cc1)N/N=C1\C(=O)Nc2ccccc21			0.9	133	148	8	inhibition [14]: 30%; ED50 [15]: 9.4 mg/kg; metabolised [9]: 21%; MET (Liver microsomes): 57%; IC50 [10]: > 1000 nM; inhibition [11]: 43%
O=C(CN(c1ccc(Cl)cc1)S(=O)(=O)c1ccc(NCCN2CCOCC2)cc1)N/N=C1\C(=O)Nc2ccccc21			7	582	84	25	IC50 (Cytochrome P450 3A4): 310 nM; metabolised [9]: 40%; MET (Liver microsomes): 73%
CCOc1ccc(S(=O)(=O)N(CC(=O)NN)c2ccc(C)cc2)cc1	< 50	< 50					
Cc1ccc(N(CC(=O)N/N=C/c2ccccc2Cl)S(=O)(=O)c2ccccc2)cc1	< 50	< 50					
Cc1ccc(N(CC(=O)N/N=C/c2ccccc2F)S(=O)(=O)c2ccccc2)cc1	< 50	< 50					
